# Measurements of several laboratories.
# Lines come from different studies, so protocols differ.
# HRH1: Histamine H1 receptor (HRH1, Homo sapiens, UniProt P35367)
# CHRM4: Muscarinic acetylcholine receptor M4 (CHRM4, Homo sapiens, UniProt P08173)
Compound,target,assay,conditions,endpoint,value
CC[C@H](C)[C@H](NC(=O)[C@H](CCCNC(=N)N)NC(=O)[C@H](CC(C)C)NC(=O)[C@@H](N)Cc1ccccc1)C(=O)N[C@@H](CCCNC(=N)N)C(=O)N1CCC[C@H]1C(=O)N[C@@H](CCCCN)C(=O)O,HRH1,"cell-free assay, radioligand",,Ki,> 10 µM
CNc1nc2cc(OCCCCN3CCN(c4cccc(Cl)c4Cl)CC3)ccc2s1,HRH1,"ligand displacement, radioligand",,Ki,0.056 µM
CC(C)(COP(=O)(O)OP(=O)(O)OC[C@H]1O[C@@H](n2cnc3c(N)ncnc32)[C@H](O)[C@@H]1OP(=O)(O)O)[C@@H](O)C(=O)NCCC(=O)NCCSC(=O)c1ccccc1N,"pqsD (Pseudomonas aeruginosa, UniProt P20582, C113A)","binding, ITC",,Kd,~57 µM
OC(c1ccc(F)cc1)C(F)(F)CCN1CCC(O)(c2ccc(Cl)cc2)CC1 (racemic),HRH1,"cell-free assay, radioligand",,Ki,0.408 µM
Fc1ccc([C@@H]2CCNC[C@H]2COc2ccc3c(c2)OCO3)cc1,"Beta-1 adrenergic receptor (ADRB1, Homo sapiens, UniProt P08588)","ligand displacement, radioligand",,Ki,10 µM
Cc1cc(N2CCNCC2)nc2ccccc12,CHRM4,"ligand displacement, radioligand",cell membranes,Ki,> 63.1 µM
CCCCC/C=C\C/C=C\C/C=C\C/C=C\CCCC(=O)OCCN,"Cytochrome P450 2J2 (CYP2J2, Homo sapiens, UniProt P51589)","binding, absorbance",,Kd,14 µM
N[C@@H](CCP(=O)(O)O)C(=O)O,"Metabotropic glutamate receptor 4 (GRM4, Homo sapiens, UniProt Q14833)","calcium signal, agonist",,EC50,0.151 µM
O=C(Nc1cccc(-c2ccn3c(CC4CC4)nnc3c2C(F)(F)F)c1)c1ccc(S(=O)(=O)F)cc1,"Metabotropic glutamate receptor 1 (GRM1, Homo sapiens, UniProt Q13255)","calcium signal, agonist",,EC50,> 50.1 µM
CC[C@H](C)[C@H](NC(=O)[C@H](CS)NC(=O)[C@H](CCC(N)=O)NC(=O)[C@H](CC(C)C)NC(=O)[C@H](CCCCN)NC(=O)[C@H](CCCNC(=N)N)NC(=O)[C@H](C)NC(=O)[C@@H](NC(=O)[C@H](CCC(N)=O)NC(=O)[C@@H](NC(=O)[C@H](CCC(=O)O)NC(=O)[C@H](C)NC(=O)[C@H](CCC(N)=O)NC(=O)[C@H](Cc1c[nH]cn1)NC(=S)Nc1ccc2c(c1)C(=O)OC21c2ccc(O)cc2Oc2cc(O)ccc21)C(C)C)[C@@H](C)CC)C(=O)N[C@@H](C)C(=O)N[C@@H](CC(=O)O)C(=O)N[C@@H](CCC(N)=O)C(=O)N[C@@H](Cc1ccccc1)C(=O)N[C@@H](Cc1c[nH]cn1)C(=O)N[C@@H](CCCNC(=N)N)C(=O)N[C@@H](CC(C)C)C(=O)N[C@@H](Cc1c[nH]cn1)C(=O)N[C@H](C(=O)N[C@@H](CCC(N)=O)C(=O)N[C@@H](CCC(N)=O)C(=O)O)C(C)C,"Induced myeloid leukemia cell differentiation protein Mcl-1 (MCL1, Homo sapiens, UniProt Q07820, R263A)","cell-free assay, FP",,Kd,49 µM
CSCC[C@H](NC(=O)[C@@H](NC(=O)[C@@H](N)Cc1ccc(O)cc1)C(C)C)C(=O)NCC(=O)N[C@@H](Cc1c[nH]cn1)C(=O)O,"Melanocortin receptor 5 (Mus musculus, UniProt P41149)","reporter gene, agonist",,EC50,26.8 µM
CC(C)C[C@H](NC(=O)[C@H](CCCCN)NC(=O)[C@@H]1CCCN1C(=O)[C@@H](N)CCCNC(=N)N)C(=O)N[C@@H](CCCCN)C(=O)O,HRH1,"cell-free assay, radioligand",,Ki,> 10 µM
Nc1cccc2cc3ccccc3cc12,"Ferritin light chain (FTL, Equus caballus, UniProt P02791)","binding, fluorescence",,Kd,9 µM
c1cc(N2CCNCC2)c2cc[nH]c2c1,CHRM4,"ligand displacement, radioligand",cell membranes,Ki,> 63.1 µM
NC(N)=NCCC[C@H](NC(=O)OCc1ccccc1)C(=O)O,"Serine protease 1 (PRSS1, Bos taurus, UniProt P00760)","enzyme activity, inhibitor, absorbance",pH 7.2,Ki,1230 µM
